ChEMBL document CHEMBL3792361, “Design and Synthesis of Benzimidazoles As Novel Corticotropin-Releasing Factor 1 Receptor Antagonists” (J Med Chem, 2016)
Values after ≈ are worked out from the molar mass of the structure shown. Active and inactive are the calls of the source. No cut-off for these calls is given here.

Tests used:
[1] = biological target: T1, Corticotropin-releasing factor receptor 1 (Homo sapiens, UniProt P34998); test: Displacement of [125I]-CRF from human CRF1 receptor expressed in CHO cellular membrane fraction after 1.5 hrs by liquid scintillation counting method; assay type: cell-based
T1 sequence (P34998 whole entry): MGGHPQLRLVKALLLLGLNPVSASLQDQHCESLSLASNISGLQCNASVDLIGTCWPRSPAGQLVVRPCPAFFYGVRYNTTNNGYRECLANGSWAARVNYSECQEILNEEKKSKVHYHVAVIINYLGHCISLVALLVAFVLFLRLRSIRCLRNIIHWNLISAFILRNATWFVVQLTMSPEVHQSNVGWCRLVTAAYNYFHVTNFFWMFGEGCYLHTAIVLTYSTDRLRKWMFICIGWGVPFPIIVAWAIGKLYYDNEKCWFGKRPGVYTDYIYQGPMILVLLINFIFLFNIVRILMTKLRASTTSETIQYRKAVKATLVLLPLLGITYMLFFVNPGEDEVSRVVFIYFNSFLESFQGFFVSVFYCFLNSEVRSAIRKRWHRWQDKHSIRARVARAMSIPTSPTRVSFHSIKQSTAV

[2] = Cytotoxicity against human HepG2 cells assessed as rate of ATP content at 30 uM after 1 day by ATPLite-M assay relative to control; assay type: cell-based; conditions: read-out: Activity
[3] = Octanol-water partition co-efficient, log D of the compound at pH 7.4 by HPLC analysis; assay type: physicochemical
Mus musculus [4] = test: Ex vivo inhibition of [125I]-CRF binding to CRF1 receptor in mouse frontal cortex at 20 mg/kg, po after 1 hr by gamma scintillation counting method; assay type: functional
How it was run: (§1)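 Compound suspended in 0.5% methyl cellulose in water and dosed orally (10 mL/kg), 5 mice/group. Incubated with 100 pM ovine 125I-CRF at rt for 2 h, then GF/C filtration.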

Mus musculus [5] = test: Ex vivo inhibition of [125I]-CRF binding to CRF1 receptor in mouse olfactory bulb at 20 mg/kg, po after 1 hr by gamma scintillation counting method; assay type: functional; how it was run: as §1
Mus musculus [6] = test: Ex vivo inhibition of [125I]-CRF binding to CRF1 receptor in mouse pituitary gland at 20 mg/kg, po after 1 hr by gamma scintillation counting method; assay type: functional; how it was run: as §1
[7] = biological target: T2, Corticotropin-releasing factor receptor 2 (Homo sapiens) (UniProt Q13324); test: Binding affinity to human CRF2alpha receptor up to 10 uM
T2 sequence (whole entry): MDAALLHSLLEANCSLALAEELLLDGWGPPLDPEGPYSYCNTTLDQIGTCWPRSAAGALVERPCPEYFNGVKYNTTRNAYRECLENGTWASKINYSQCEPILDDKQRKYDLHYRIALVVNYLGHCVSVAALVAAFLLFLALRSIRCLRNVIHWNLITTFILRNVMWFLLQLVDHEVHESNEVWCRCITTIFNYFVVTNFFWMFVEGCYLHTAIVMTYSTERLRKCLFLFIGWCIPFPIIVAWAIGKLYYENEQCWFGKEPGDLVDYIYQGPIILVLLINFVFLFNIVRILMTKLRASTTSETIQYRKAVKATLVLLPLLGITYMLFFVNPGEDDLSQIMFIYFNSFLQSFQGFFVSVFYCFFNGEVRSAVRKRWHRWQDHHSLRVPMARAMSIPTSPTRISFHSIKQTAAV

[8] = biological target: T2, Corticotropin-releasing factor receptor 2 (Homo sapiens); test: Binding affinity to human CRF2beta receptor up to 10 uM
[9] = Solubility of the compound in pH 6.8 phosphate buffer with bile acid by HPLC analysis; assay type: physicochemical
How it was run: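 DMSO stock of compound added to pH 6.8 phosphate buffer containing bile acid. After incubation, precipitate removed by filter-plate filtration; dissolved compound in filtrate quantified by HPLC.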

Mus musculus [10] = test: Ex vivo inhibition of [125I]-CRF binding to CRF1 receptor in mouse frontal cortex at 60 mg/kg, po after 1 hr by gamma scintillation counting method; assay type: functional; how it was run: as §1
Mus musculus [11] = test: Ex vivo inhibition of [125I]-CRF binding to CRF1 receptor in mouse olfactory bulb at 60 mg/kg, po after 1 hr by gamma scintillation counting method; assay type: functional; how it was run: as §1
Mus musculus [12] = test: Ex vivo inhibition of [125I]-CRF binding to CRF1 receptor in mouse pituitary gland at 60 mg/kg, po after 1 hr by gamma scintillation counting method; assay type: functional; how it was run: as §1
Mus musculus [13] = test: Suppression of stress-induced activation of hypothalamus-pituitary-adrenocortical axis in mouse assessed as reduction of plasma ATCH level at 60 mg/kg, po after 1 hr by immunoradiometric assay; assay type: functional, organism-based
How it was run: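 Mice dosed orally with compound suspended in 0.5% methyl cellulose (10 mL/kg) 1 h before test. PBS given icv (5 µL/mouse); blood taken by decapitation 0.5 h later. Plasma separated by centrifugation at 4°C; ACTH measured by immunoradiometric assay. Mean ± SEM, n = 10, Dunnett's test vs vehicle.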

| Compound | IC50 [1] | viability at 24 h, 30 µM [2] | further results |
| --- | --- | --- | --- |
| CCCN(CCC)c1cccc2nc(Nc3c(C)cc(C)cc3C)oc12 | 990 nM | 65% |  |
| CCCN(CCC)c1cccc2nc(Nc3c(C)cc(C)cc3C)n(C)c12 | 15 nM | 89% | logD [3]: 5.23 |
| CCCN(CCC)c1cccc2nc(Nc3c(C)cc(C)cc3C)[nH]c12 | 2500 nM | 41% |  |
| COCCN(CCOC)c1cccc2nc(Nc3c(C)cc(Br)cc3OC)n(C)c12 | 65 nM | 92% |  |
| CCCN(CCC)c1cccc2nc(Nc3c(C)cc(Br)cc3OC)n(C)c12 | 12 nM | 82% | logD [3]: 5.39 |
| CCCCN(CCCC)c1cccc2nc(Nc3c(C)cc(Br)cc3OC)n(C)c12 | 14 nM | 90% |  |
| CCN(CC)c1ccc(C#N)c2nc(Nc3c(C)cc(Cl)cc3OC)n(C)c12 | 13 nM | 81% |  |
| CCCN(CCC)c1cccc2nc(Nc3c(C)cc(Cl)cc3OC)n(C)c12 | 14 nM |  |  |
| CCN(c1cccc2nc(Nc3c(C)cc(Br)cc3OC)n(C)c12)C(C)C | 11 nM | 87% |  |
| CCCN(CCC)c1cccc2nc(Nc3ccc(C)cc3C)n(C)c12 | 84 nM | 79% |  |
| CCCN(CCC)c1cccc2nc(Nc3c(C)cc(C)cc3C)n(-c3ccccc3)c12 | 2200 nM | 32% | logD [3]: 6.31 |
| CCCN(CCC)c1c(Cl)ccc2nc(Nc3c(C)cc(Cl)cc3OC)n(C)c12 | > 10000 nM | 86% |  |
| CCCN(CCC)c1cccc2nc(Nc3c(C)cc(C)cc3C)n(C(C)C)c12 | 97 nM | 10% | logD [3]: 5.9 |
| CCN(CC)c1ccc(C)c2nc(Nc3c(C)cc(Cl)cc3OC)n(C)c12 | 7.6 nM | 72% |  |
| CCCN(CCC)c1cc(C)nc2c(-c3cnc(N(C)C)cc3C)c(C)nn12 |  | 51% | inhibition in vivo at 20 mg/kg (Mus musculus [4]): 96%; inhibition in vivo at 20 mg/kg (Mus musculus [5]): 95%; inhibition in vivo at 20 mg/kg (Mus musculus [6]): 98% |
| CCN(CC)c1cccc2nc(Nc3c(C)cc(Br)cc3OC)n(C)c12 | 13 nM | 93% |  |
| CCN(CC)c1ccc(Cl)c2nc(Nc3c(C)cc(Cl)cc3OC)n(C)c12 |  | 76% |  |
| CCCN(CCC)c1c(Cl)cc(Cl)c2nc(Nc3c(C)cc(Cl)cc3OC)n(C)c12 | 170 nM | 72% |  |
| CCCN(CCC)c1ccc(Cl)c2nc(Nc3c(C)cc(Cl)cc3OC)n(C)c12 |  |  | Activity [7]: inactive; Activity [8]: inactive; solubility [9]: 33 µg/mL (≈ 75.8 µM); inhibition in vivo at 60 mg/kg (Mus musculus [10]): 86%; inhibition in vivo at 60 mg/kg (Mus musculus [11]): 83%; inhibition in vivo at 60 mg/kg (Mus musculus [12]): 101%; Activity (Mus musculus [13]): Active |
| CCCN(CCC)c1cccc2nc(Nc3c(C)cc(C)cc3C)sc12 | 77 nM | 75% |  |
| CCCN(CCC)c1cccc2nc(Nc3c(C)cccc3C)n(C)c12 | 140 nM | 72% |  |
| CCCN(CCC)c1cccc2nc(Nc3c(C)cc(Cl)cc3C(C)C)n(C)c12 | 22 nM | 28% | logD [3]: 5.96 |
| CCN(CC)c1ccc(OC)c2nc(Nc3c(C)cc(Cl)cc3OC)n(C)c12 | 13 nM | 5% |  |
| CCN(CC)c1ccc(-c2ccccc2)c2nc(Nc3c(C)cc(Cl)cc3OC)n(C)c12 | > 10000 nM | 92% |  |
| CCCN(CCC)c1ccc(C#N)c2nc(Nc3c(C)cc(Cl)cc3OC)n(C)c12 | 14 nM | 83% |  |
